# Source: ChEMBL document CHEMBL5303300, “EUbOPEN Chemogenomics Library - Multiplex” (2023)
# Where “and” joins values, the source holds several entries; their conditions need not be identical. Equal values may be shown once.
# Columns and labels:
# Assay type in all cases: toxicity, cell-based
# HEK-293T = test: Multiplex assay against HEK293T; conditions: human, number of replicates 2
# Outline: (§1)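 Compound was added to live cells that had been stained at seeding with Hoechst33342, BioTracker Green Microtubule Cytoskeleton Dye, MitoTracker Red and Annexin V Alexa Fluor 680, and imaging followed on a CQ1 microscope at 37°C and 5% CO2. CellPathfinder machine-learning gating divided cells into Hoechst high-intensity objects or normal cells, normal cells into healthy, pyknosed or fragmented nuclei, and pyknosed cells into mitotic or apoptotic. Tubulin, mitochondrial-mass and membrane-permeability phenotypes are per cents of healthy-nucleus cells.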
# Fibroblast = test: Multiplex assay against human fibroblast; conditions: number of replicates 2; outline: as §1
# U2OS = test: Multiplex assay against U2OS; conditions: human, number of replicates 2; outline: as §1
# [1] = 12 h, 1 µM, compound concentration 1 uM
# [2] = 12 h, 10 µM, compound concentration 10 uM
# [3] = 24 h, 1 µM, compound concentration 1 uM
# [4] = 24 h, 10 µM, compound concentration 10 uM
# [5] = 48 h, 1 µM, compound concentration 1 uM
# [6] = 48 h, 10 µM, compound concentration 10 uM
compound,measurement,setting,value
CCC(=O)O[C@@H](OP(=O)(CCCCc1ccccc1)CC(=O)N1C[C@H](C2CCCCC2)C[C@H]1C(=O)[O-])C(C)C.[Na+] (stereo partly specified),Population Apoptotic (%),HEK-293T; [1],44% and 35%
same,Population Fragmented Nuclei (%),HEK-293T; [1],2% and 1%
same,Population Healthy Nuclei (%),HEK-293T; [1],86% and 85%
same,Population Hoechst High Intensity Objects (%),HEK-293T; [1],5% and 6%
same,Population Membrane Permeable-Phenotype (%),HEK-293T; [1],3%
same,Population Mitochondria Different-Phenotype (%),HEK-293T; [1],17% and 15%
same,Population Mitotic Cells (%),HEK-293T; [1],55% and 64%
same,Population Normal (%),HEK-293T; [1],94% and 93%
same,Population Pyknosed Nuclei (%),HEK-293T; [1],11% and 12%
same,Population Tubulin-Different-Phenotype (%),HEK-293T; [1],46% and 44%
same,Total Cell Count,HEK-293T; [1],721 and 624
same,Population Apoptotic (%),HEK-293T; [2],28% and 35%
same,Population Fragmented Nuclei (%),HEK-293T; [2],2% and 3%
same,Population Healthy Nuclei (%),HEK-293T; [2],84% and 86%
same,Population Hoechst High Intensity Objects (%),HEK-293T; [2],5% and 6%
same,Population Membrane Permeable-Phenotype (%),HEK-293T; [2],1% and 3%
same,Population Mitochondria Different-Phenotype (%),HEK-293T; [2],13%
same,Population Mitotic Cells (%),HEK-293T; [2],71% and 64%
same,Population Normal (%),HEK-293T; [2],94% and 93%
same,Population Pyknosed Nuclei (%),HEK-293T; [2],12% and 10%
same,Population Tubulin-Different-Phenotype (%),HEK-293T; [2],51% and 50%
same,Total Cell Count,HEK-293T; [2],743 and 727
same,Population Apoptotic (%),HEK-293T; [3],40% and 41%
same,Population Fragmented Nuclei (%),HEK-293T; [3],5% and 3%
same,Population Healthy Nuclei (%),HEK-293T; [3],86% and 88%
same,Population Hoechst High Intensity Objects (%),HEK-293T; [3],7% and 8%
same,Population Membrane Permeable-Phenotype (%),HEK-293T; [3],3%
same,Population Mitochondria Different-Phenotype (%),HEK-293T; [3],4% and 5%
same,Population Mitotic Cells (%),HEK-293T; [3],59% and 58%
same,Population Normal (%),HEK-293T; [3],92% and 91%
same,Population Pyknosed Nuclei (%),HEK-293T; [3],7% and 8%
same,Population Tubulin-Different-Phenotype (%),HEK-293T; [3],26% and 30%
same,Total Cell Count,HEK-293T; [3],1141 and 899
same,Population Apoptotic (%),HEK-293T; [4],18% and 31%
same,Population Fragmented Nuclei (%),HEK-293T; [4],3% and 4%
same,Population Healthy Nuclei (%),HEK-293T; [4],89% and 88%
same,Population Hoechst High Intensity Objects (%),HEK-293T; [4],6% and 9%
same,Population Membrane Permeable-Phenotype (%),HEK-293T; [4],3% and 2%
same,Population Mitochondria Different-Phenotype (%),HEK-293T; [4],2% and 3%
same,Population Mitotic Cells (%),HEK-293T; [4],81% and 68%
same,Population Normal (%),HEK-293T; [4],93% and 90%
same,Population Pyknosed Nuclei (%),HEK-293T; [4],7% and 6%
same,Population Tubulin-Different-Phenotype (%),HEK-293T; [4],28% and 31%
same,Total Cell Count,HEK-293T; [4],1219 and 1091
same,Population Apoptotic (%),HEK-293T; [5],22% and 18%
same,Population Fragmented Nuclei (%),HEK-293T; [5],12% and 7%
same,Population Healthy Nuclei (%),HEK-293T; [5],84% and 88%
same,Population Hoechst High Intensity Objects (%),HEK-293T; [5],9% and 11%
same,Population Membrane Permeable-Phenotype (%),HEK-293T; [5],5% and 4%
same,Population Mitochondria Different-Phenotype (%),HEK-293T; [5],0% and 1%
same,Population Mitotic Cells (%),HEK-293T; [5],77% and 81%
same,Population Normal (%),HEK-293T; [5],90% and 88%
same,Population Pyknosed Nuclei (%),HEK-293T; [5],2% and 3%
same,Population Tubulin-Different-Phenotype (%),HEK-293T; [5],10% and 14%
same,Total Cell Count,HEK-293T; [5],2926 and 1957
same,Population Apoptotic (%),HEK-293T; [6],5% and 13%
same,Population Fragmented Nuclei (%),HEK-293T; [6],14% and 8%
same,Population Healthy Nuclei (%),HEK-293T; [6],82% and 87%
same,Population Hoechst High Intensity Objects (%),HEK-293T; [6],10% and 11%
same,Population Membrane Permeable-Phenotype (%),HEK-293T; [6],4% and 3%
same,Population Mitochondria Different-Phenotype (%),HEK-293T; [6],0%
same,Population Mitotic Cells (%),HEK-293T; [6],94% and 86%
same,Population Normal (%),HEK-293T; [6],89% and 88%
same,Population Pyknosed Nuclei (%),HEK-293T; [6],2% and 4%
same,Population Tubulin-Different-Phenotype (%),HEK-293T; [6],12% and 17%
same,Total Cell Count,HEK-293T; [6],3198 and 2304
same,Population Apoptotic (%),Fibroblast; [1],42% and 43%
same,Population Fragmented Nuclei (%),Fibroblast; [1],7% and 8%
same,Population Healthy Nuclei (%),Fibroblast; [1],69% and 71%
same,Population Hoechst High Intensity Objects (%),Fibroblast; [1],0%
same,Population Membrane Permeable-Phenotype (%),Fibroblast; [1],9% and 2%
same,Population Mitochondria Different-Phenotype (%),Fibroblast; [1],0% and 2%
same,Population Mitotic Cells (%),Fibroblast; [1],57% and 56%
same,Population Normal (%),Fibroblast; [1],99%
same,Population Pyknosed Nuclei (%),Fibroblast; [1],22% and 19%
same,Population Tubulin-Different-Phenotype (%),Fibroblast; [1],11% and 9%
same,Total Cell Count,Fibroblast; [1],189 and 198
same,Population Fragmented Nuclei (%),Fibroblast; [2],6% and 13%
same,Population Healthy Nuclei (%),Fibroblast; [2],76% and 70%
same,Population Hoechst High Intensity Objects (%),Fibroblast; [2],0%
same,Population Membrane Permeable-Phenotype (%),Fibroblast; [2],5% and 2%
same,Population Mitochondria Different-Phenotype (%),Fibroblast; [2],0%
same,Population Mitotic Cells (%),Fibroblast; [2],45% and 82%
same,Population Normal (%),Fibroblast; [2],100%
same,Population Pyknosed Nuclei (%),Fibroblast; [2],16% and 15%
same,Population Tubulin-Different-Phenotype (%),Fibroblast; [2],10% and 5%
same,Total Cell Count,Fibroblast; [2],207 and 226
same,Population Apoptotic (%),Fibroblast; [3],50% and 45%
same,Population Fragmented Nuclei (%),Fibroblast; [3],6% and 14%
same,Population Healthy Nuclei (%),Fibroblast; [3],73% and 64%
same,Population Hoechst High Intensity Objects (%),Fibroblast; [3],0%
same,Population Membrane Permeable-Phenotype (%),Fibroblast; [3],3% and 6%
same,Population Mitochondria Different-Phenotype (%),Fibroblast; [3],0% and 2%
same,Population Mitotic Cells (%),Fibroblast; [3],50% and 54%
same,Population Normal (%),Fibroblast; [3],100%
same,Population Pyknosed Nuclei (%),Fibroblast; [3],20%
same,Population Tubulin-Different-Phenotype (%),Fibroblast; [3],9% and 10%
same,Total Cell Count,Fibroblast; [3],178 and 215
same,Population Apoptotic (%),Fibroblast; [4],41% and 50%
same,Population Fragmented Nuclei (%),Fibroblast; [4],8% and 14%
same,Population Healthy Nuclei (%),Fibroblast; [4],76% and 74%
same,Population Hoechst High Intensity Objects (%),Fibroblast; [4],0%
same,Population Membrane Permeable-Phenotype (%),Fibroblast; [4],5% and 1%
same,Population Mitochondria Different-Phenotype (%),Fibroblast; [4],0%
same,Population Mitotic Cells (%),Fibroblast; [4],58% and 50%
same,Population Normal (%),Fibroblast; [4],99% and 100%
same,Population Pyknosed Nuclei (%),Fibroblast; [4],15% and 11%
same,Population Tubulin-Different-Phenotype (%),Fibroblast; [4],11% and 3%
same,Total Cell Count,Fibroblast; [4],223 and 221
same,Population Apoptotic (%),Fibroblast; [5],68% and 61%
same,Population Fragmented Nuclei (%),Fibroblast; [5],11% and 15%
same,Population Healthy Nuclei (%),Fibroblast; [5],67% and 68%
same,Population Hoechst High Intensity Objects (%),Fibroblast; [5],0%
same,Population Membrane Permeable-Phenotype (%),Fibroblast; [5],5% and 11%
same,Population Mitochondria Different-Phenotype (%),Fibroblast; [5],0% and 1%
same,Population Mitotic Cells (%),Fibroblast; [5],31% and 38%
same,Population Normal (%),Fibroblast; [5],100%
same,Population Pyknosed Nuclei (%),Fibroblast; [5],20% and 16%
same,Population Tubulin-Different-Phenotype (%),Fibroblast; [5],8%
same,Total Cell Count,Fibroblast; [5],183 and 213
same,Population Apoptotic (%),Fibroblast; [6],45% and 48%
same,Population Fragmented Nuclei (%),Fibroblast; [6],9% and 16%
same,Population Healthy Nuclei (%),Fibroblast; [6],75% and 72%
same,Population Hoechst High Intensity Objects (%),Fibroblast; [6],0%
same,Population Membrane Permeable-Phenotype (%),Fibroblast; [6],4% and 1%
same,Population Mitochondria Different-Phenotype (%),Fibroblast; [6],0%
same,Population Mitotic Cells (%),Fibroblast; [6],54% and 52%
same,Population Normal (%),Fibroblast; [6],99% and 100%
same,Population Pyknosed Nuclei (%),Fibroblast; [6],14% and 10%
same,Population Tubulin-Different-Phenotype (%),Fibroblast; [6],6% and 1%
same,Total Cell Count,Fibroblast; [6],222 and 228
same,Population Apoptotic (%),U2OS; [1],33% and 87%
same,Population Healthy Nuclei (%),U2OS; [1],60% and 83%
same,Population Hoechst High Intensity Objects (%),U2OS; [1],0%
same,Population Membrane Permeable-Phenotype (%),U2OS; [1],0% and 1%
same,Population Mitochondria Different-Phenotype (%),U2OS; [1],0%
same,Population Normal (%),U2OS; [1],100%
same,Population Pyknosed Nuclei (%),U2OS; [1],6% and 12%
same,Population Tubulin-Different-Phenotype (%),U2OS; [1],80% and 82%
same,Population Apoptotic (%),U2OS; [2],100% and 40%
same,Population Healthy Nuclei (%),U2OS; [2],53% and 87%
same,Population Hoechst High Intensity Objects (%),U2OS; [2],0%
same,Population Membrane Permeable-Phenotype (%),U2OS; [2],7% and 0%
same,Population Mitochondria Different-Phenotype (%),U2OS; [2],7% and 0%
same,Population Normal (%),U2OS; [2],100%
same,Population Pyknosed Nuclei (%),U2OS; [2],7%
same,Population Tubulin-Different-Phenotype (%),U2OS; [2],78% and 80%
same,Population Apoptotic (%),U2OS; [3],40% and 80%
same,Population Healthy Nuclei (%),U2OS; [3],61% and 87%
same,Population Hoechst High Intensity Objects (%),U2OS; [3],0%
same,Population Membrane Permeable-Phenotype (%),U2OS; [3],0%
same,Population Mitochondria Different-Phenotype (%),U2OS; [3],0%
same,Population Normal (%),U2OS; [3],100% and 99%
same,Population Pyknosed Nuclei (%),U2OS; [3],8%
same,Population Tubulin-Different-Phenotype (%),U2OS; [3],80% and 86%
same,Population Apoptotic (%),U2OS; [4],80% and 41%
same,Population Fragmented Nuclei (%),U2OS; [4],4%
same,Population Healthy Nuclei (%),U2OS; [4],71% and 87%
same,Population Hoechst High Intensity Objects (%),U2OS; [4],0%
same,Population Membrane Permeable-Phenotype (%),U2OS; [4],6% and 1%
same,Population Mitochondria Different-Phenotype (%),U2OS; [4],0%
same,Population Mitotic Cells (%),U2OS; [4],20% and 58%
same,Population Normal (%),U2OS; [4],100% and 99%
same,Population Pyknosed Nuclei (%),U2OS; [4],23% and 8%
same,Population Tubulin-Different-Phenotype (%),U2OS; [4],80% and 83%
same,Population Apoptotic (%),U2OS; [5],50% and 84%
same,Population Healthy Nuclei (%),U2OS; [5],72% and 90%
same,Population Hoechst High Intensity Objects (%),U2OS; [5],0%
same,Population Membrane Permeable-Phenotype (%),U2OS; [5],0% and 1%
same,Population Mitochondria Different-Phenotype (%),U2OS; [5],0%
same,Population Normal (%),U2OS; [5],100% and 99%
same,Population Pyknosed Nuclei (%),U2OS; [5],10% and 6%
same,Population Tubulin-Different-Phenotype (%),U2OS; [5],87% and 85%
same,Population Apoptotic (%),U2OS; [6],75% and 46%
same,Population Healthy Nuclei (%),U2OS; [6],64% and 92%
same,Population Hoechst High Intensity Objects (%),U2OS; [6],0%
same,Population Membrane Permeable-Phenotype (%),U2OS; [6],4% and 0%
same,Population Mitochondria Different-Phenotype (%),U2OS; [6],0%
same,Population Mitotic Cells (%),U2OS; [6],25% and 53%
same,Population Normal (%),U2OS; [6],100%
same,Population Tubulin-Different-Phenotype (%),U2OS; [6],70% and 85%
